Sampled rows, rich in hits. Any-hit rate of the full collection: about 4.3%.
ALR H2O2 inh = inhibitors of human ALR sulfhydryl oxidase, primary screen, biochemical, H2O2 detection, HRP-luminol luminescence, single point | purified ALR, DTT oxidation | inhibition, % (no concentration beside the values) | actives 3.8% (n = 290,000) | FAD-linked sulfhydryl oxidase ALR (Homo sapiens), P55789 | AID 485317, 2010;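 active means mean replicate inhibition above about 79%, with every replicate also reaching it, limit read from the data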
Target sequence (P55789 whole entry, looked up): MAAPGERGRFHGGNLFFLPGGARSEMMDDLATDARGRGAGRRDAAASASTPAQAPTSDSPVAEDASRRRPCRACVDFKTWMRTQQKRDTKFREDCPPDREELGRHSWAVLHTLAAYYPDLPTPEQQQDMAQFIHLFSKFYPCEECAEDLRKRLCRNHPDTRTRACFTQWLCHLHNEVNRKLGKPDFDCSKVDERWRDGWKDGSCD
Rin1 Abl inh = inhibitors of Rin1-Abl protein binding, primary screen, biochemical, TR-FRET | Tyrosine-protein kinase ABL1 (Homo sapiens) + Ras and Rab interactor 1 (Homo sapiens), … | inhibition, % at 7.35 µM | actives 0.4% (n = 360,000) | AID 588664, 2011; in the data active means inhibition above about 5%, passing the limit was not always enough
PREPL inh = PREPL enzyme inhibitors, primary screen, biochemical, fluorescence polarization; Prolyl endopeptidase-like (Homo sapiens), Q4J6C6; recombinant PREPL, fluorescence polarization activity-based probe; inhibition, % at 5.96 µM; actives 0.68% (n = 320,000); in the data active means inhibition above about 43%;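 further: 0% = enzyme with DMSO and 100% = wells lacking enzyme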
UBC9 SUMO inh = inhibitors of in vitro SUMOylation cascade, primary screen, biochemical, HTRF, uHTS; HTRF SUMOylation assay, SAE1/SAE2 + UBC9; AID 2006, 2009; actives 0.36% (n = 290,000); inhibition, % at 35 µM; SUMO-conjugating enzyme UBC9 (Homo sapiens), P63279; in the data active means inhibition above about 50%, passing the limit was not always enough
UBC13 polyUb = UBC13 polyubiquitin chain formation inhibitors, primary screen, biochemical, TR-FRET, uHTS. actives 0.47% (n = 330,000). Ubiquitin-conjugating enzyme E2 N (Homo sapiens), P61088. inhibition, % at 20 µM; in the data active means inhibition above about 45%, passing the limit was not always enough
Target sequence (P61088 whole entry, looked up): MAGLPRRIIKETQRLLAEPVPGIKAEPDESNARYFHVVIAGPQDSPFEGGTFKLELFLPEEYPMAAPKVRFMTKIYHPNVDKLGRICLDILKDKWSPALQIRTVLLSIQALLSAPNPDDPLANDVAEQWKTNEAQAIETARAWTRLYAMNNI
RBBP9 inh = human RBBP9 inhibitors, primary screen, biochemical, fluorescence polarization, FP-Rh probe, HTS | AID 1515, 2009 | Serine hydrolase RBBP9 (Homo sapiens), O75884 | inhibition, % at 7.94 µM | actives 0.2% (n = 220,000) | recombinant RBBP9;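 active means inhibition above the campaign mean of all tested compounds plus 3 SD, cut at about 14% in these data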;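 further: plate controls were DMSO wells with RBBP9 for no effect and wells lacking RBBP9 protein for full effect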
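System: RBBP9 protein / Quantity: 2.5 µM RBBP9 dispensing solution, before mixing / Also added: Serine-hydrolase probe FP-Rh, 375 nM pre-mixing / Dosing: 7.94 µM single dose, 0.794% DMSO / Timing: enzyme-compound preincubation 30 min, then probe labeling 45 min, 25 °C / Signal: FP readout at 525/598 nm / Controls: DMSO-treated enzyme wells and wells lacking RBBP9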
* hit, by the source's call; . = not tested or not shown.

SMILES | ALR H2O2 inh | Rin1 Abl inh | PREPL inh | UBC9 SUMO inh | UBC13 polyUb | RBBP9 inh
CC(C)(C)c1nnc2sc(SCC(=O)c3ccc4c(c3)OCCO4)nn2c1=O | . | 4 | -2 | -2 | -7 | -12
Cc1ccc(NC(=O)COC(=O)COc2cccc3c2OC(C)(C)C3)c(C)c1 | -3 | -2 | 9 | . | 3 | .
CCCNC(=S)Nc1ccccc1 | 90* | 1 | 4 | 4 | 6 | -7
COc1ccc(NC(=O)c2cc3n(n2)C(C(F)(F)F)CC(c2ccc4c(c2)OCO4)N3)cc1OC (centres undefined) | . | -1 | 46* | -5 | 21 | 0
COc1ccc(-c2cc3ccc(OCC(N)=O)cc3oc2=O)cc1OC | -11 | 1 | 6 | 14 | 0 | .
COc1cc(/C=N/NC2=NCCCCC2)ccc1O | 95* | -5 | 3 | -4 | 3 | -8
COc1ccc(NC(=O)CSc2nc(O)cc(=O)n2-c2ccc(OC)cc2)cc1 | 99* | -3 | 1 | 9 | -9 | .
Cc1ccc2nc(SCC(=O)Nc3cccnc3Cl)[nH]c2c1 | 88* | 2 | -1 | . | 10 | .
O=C1C[C@@H](c2ccc(O)cc2)Oc2cc(O)cc(O)c21 | 100* | 1 | 12 | 6 | 1 | -7
CCOC(=O)c1c(N)sn(-c2ccccc2C)c1=S | 97* | 2 | 8 | 12 | -1 | -7
O=C(NC(=S)Nc1ccccc1F)c1ccc(Br)o1 | . | -2 | -1 | 0 | -12 | 3
O=C1C(=C(O)c2ccccc2)C(=O)c2ccccc21 | -21 | 13* | 5 | 0 | -35 | -2
Cc1ccc(/C=C/C(=O)c2c(C)nc3ccccn23)cc1 | 98* | -3 | 0 | -40 | -1 | -4
Cc1ccc(NC(=O)CSc2nc3nn(-c4ccccc4)c(=O)c-3c3n2CCCCC3)cc1F | . | -3 | 37 | . | -30 | .
O=C(Nc1ccccc1N1CCCC1)c1ccc(Br)o1 | 98* | -3 | 10 | -1 | -13 | -9
COc1ccc(CCC(=O)Nc2ccc(N3CCOCC3)c(S(=O)(=O)Nc3ccc(OC)cc3)c2)cc1 | . | 5 | . | . | . | .
O=C(O)CCc1ccc(-c2cccs2)n1Cc1ccco1 | 99* | 1 | -7 | 15 | -7 | 2
Cc1onc(C(=O)NC(C)c2ccccc2)c1[N+](=O)[O-] (centres undefined) | 0 | 1 | -7 | 6 | 2 | 6
Cn1c(NC(=O)C[n+]2cc(-c3ccccc3)n3c2CCC3)cc(=O)n(C)c1=O | -4 | 0 | 11 | 11 | 8 | 0
COc1ccc(NC2CCCN(C(=O)CN3C(=O)c4ccccc4C3=O)C2)cc1OC (centres undefined) | 98* | -1 | 4 | -4 | -6 | .
CCOc1cc(/C=N\n2nnnc2N)ccc1O | 99* | 1 | -2 | 14 | 12 | .
COc1ccccc1N1CCN(/N=C/c2ccc(C(=O)O)cc2)CC1 | -55 | 4 | -3 | 0 | 3 | .
CC(c1ccccc1)N1C(=O)c2ccc(C(=O)Nc3ccccc3C(=O)O)cc2C1=O (centres undefined) | 98* | 2 | -3 | 12 | -13 | .
COc1ccc(/C=N/NC(=O)c2ccco2)cc1Cn1nc(C)c([N+](=O)[O-])c1C | 26 | -6 | -19 | 18 | 1 | -5
Cc1oc2c(O)c(O)ccc2c(=O)c1-c1ccccc1 | 99* | 2 | 9 | -20 | -4 | .
SMILES | ALR H2O2 inh | Rin1 Abl inh | PREPL inh | UBC9 SUMO inh | UBC13 polyUb | RBBP9 inh
CC1(C)CN(c2ccccc2)N(C(=O)c2ccc(C#N)cc2)C1=O | 85* | -3 | 11 | 1 | 15 | -14
CNc1nc(Oc2cccc(NC(C)=O)c2)c2sccc2n1 | . | -1 | . | . | . | .
CN(CC(=O)NCCc1ccc(S(N)(=O)=O)cc1)CC(=O)Nc1ccccc1C(F)(F)F | 54 | -3 | 19 | . | -8 | .
Cc1n[nH]c(C)c1SCC(=O)Nc1ccc(F)cc1 | 71 | 2 | -6 | 5 | 6 | -8
O=C(NCc1n[nH]c(=S)n1-c1ccc(F)cc1)c1ccc(S(=O)(=O)N2CCCCC2)cc1 | 25 | 0 | 5 | -6 | 6 | .
O=C(NCc1nnnn1-c1ccc(F)cc1)c1ccc2c(c1)OCO2 | . | 2 | . | . | . | .
